Published values from different studies.
Compare with care: the assays were run in different laboratories.

| Compound | cell line | test | setting | measurement | result |
| --- | --- | --- | --- | --- | --- |
| Cc1cccc2c(C(c3ccc(/C=C/C(=O)O)s3)c3c[nH]c4c(C)cccc34)c[nH]c12 | DU-145 | cell growth or viability, MTT | 100 µM, 48 h | inhibition | 78% |
| O=C1Nc2ccccc2C1=NNc1nnc2n1N=C(c1ccccc1)CS2 | DU-145 | cell growth or viability, SRB | 10 µM | inhibition | 16% |
| CCc1cccc(CN2CCc3cc(O)c(OC)cc3C2)c1 | DU-145 | cell growth or viability, WST-1 | 96 h | GI50 | > 100000 nM |
| COc1cccc(Oc2ccccc2NC(=O)CNC(=O)c2cccc3ccccc23)c1 | MOLT-4 | cell growth or viability, SRB | 48 h | GI50 | 661 nM |
| COc1ccc(CN2CCc3cc(OS(N)(=O)=O)c(OC)cc3C2)cc1OC | DU-145 | cell growth or viability, WST-1 | 96 h | GI50 | 8540 nM |
| C[C@@H](NC(=O)[C@H](CCCCNC(=O)C(F)(F)F)NS(C)(=O)=O)C(=O)N[C@@H](CCCNC(=N)N)C(N)=O | Jurkat | cell growth or viability, MTT | 72 h | EC50 | 21200 to 28100 nM |
| COc1ccc(-c2ccc(-c3ccc(C(=N)N)nc3)s2)cc1Cl | SF-295 | cell growth or viability, SRB | – | GI50 | 1800 nM |
| COc1ccc2c(N(C)c3ccc(/C(C)=N/OCCN)cc3)c3c(Cl)coc3nc2c1 | LNCaP | cell migration | 1 µM, 24 h | inhibition | 70% |
| CC(C)C[C@H](NC(=O)[C@H](Cc1ccccc1)NC(=O)c1cnccn1)B(O)O | LN-229 | cell growth or viability, ATP luminescence | – | IC50 | 7.9 nM |
| Cn1cc(C(c2ccc(C(=O)O)cc2)c2cn(C)c3ccccc23)c2ccccc21 | DU-145 | cell growth or viability, MTT | 100 µM, 48 h | inhibition | ~20% |
| COc1cc2c(cc1OS(N)(=O)=O)CCN(Cc1cccc([N+](=O)[O-])c1)C2 | DU-145 | cell growth or viability, WST-1 | 96 h | GI50 | 3030 nM |
| O=C(O)/C=C/c1cccc(C(c2c[nH]c3ccccc23)c2c[nH]c3ccccc23)c1 | DU-145 | cell growth or viability, MTT | 100 µM, 48 h | inhibition | 28% |
| COc1cc2c(cc1OS(N)(=O)=O)CCN(S(=O)(=O)c1ccccc1OC)C2 | DU-145 | cell growth or viability, WST-1 | 96 h | GI50 | > 100000 nM |
| COc1cc(Nc2nccc(-c3cnn4nc(OC)ccc34)n2)cc(C(F)(F)F)c1 | LOU-NH91 | cell growth or viability, ATP luminescence | – | IC50 | 190 nM |
| O=C(O)c1ccc(C(c2c[nH]c3ccccc23)c2c[nH]c3ccccc23)cc1 | DU-145 | cell growth or viability, MTT | 100 µM, 48 h | inhibition | 34% |
